# Data reported in ChEMBL document CHEMBL4184218, “Design, synthesis and biological evaluation of new carbazole derivatives as anti-cancer and anti-migratory agents” (Bioorg Med Chem, 2018).
# The source made the active and inactive calls. The rule behind the calls is not given here.
# Key:
# [1] = system: MCF7; assay: Growth inhibition of human MCF7 cells after 24 hrs by SRB assay; type: functional; settings: MCF7, 24 h
# In short: (§1)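 Sulforhodamine B growth assay in MCF-7 or MDA-MB-231 breast cancer cells after 24 h of compound treatment. GI50 is the concentration giving 50% inhibition of proliferation, with an upper test limit of 50 µM. Values are the mean of triplicate experiments.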
# [2] = system: MDA-MB-231; assay: Growth inhibition of human MDA-MB-231 cells after 24 hrs by SRB assay; type: functional; settings: MDA-MB-231, 24 h; in short: as §1
# [3] = system: MDA-MB-231; assay: Anti-migratory activity against human MDA-MB-231 cells assessed as cell migration at 10 uM after 12 hrs by scratch wound-healing assay; type: functional, cell-based
# In short: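 Scratch wound-healing assay in MDA-MB-231 cells with test compounds at 10 µM against vehicle (0.02% DMSO). Wounds were photographed at 0, 12 and 24 h. Migration was taken as the distance travelled from the scratch edge toward its centre, relative to control. Values are the average of three independent experiments.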
# [4] = target: Ras-related C3 botulinum toxin substrate 1 (Homo sapiens) (UniProt P63000); assay: Inhibition of Rac1 in human MDA-MB-435 cells assessed as reduction in Rac-GTP level atv 250 nM after 24 hrs by ELISA-based pull down assay; type: cell-based
# [5] = system: MCF-10A; assay: Growth inhibition of human MCF10A cells up to 36 uM after 24 hrs by CellTiter 96 aqueous one solution cell proliferation assay; type: cell-based
# [6] = system: MCF-10A; assay: Cytotoxicity against human MCF10A cells assessed as reduction in cell viability at 30 to 50 uM after 24 hrs by CellTiter 96 aqueous one solution cell proliferation assay; type: cell-based
# [7] = target: Ras-related C3 botulinum toxin substrate 1 (Homo sapiens) (UniProt P63000); assay: Inhibition of Rac1 in human MDA-MB-231 cells assessed as reduction in Rac-GTP level at 250 nM after 24 hrs by ELISA-based pull down assay; type: cell-based
# [8] = target: Ras-related C3 botulinum toxin substrate 1 (Homo sapiens, UniProt P63000, G15A); assay: Inhibition of Vav2 binding to Rac1 G15A mutant in human MDA-MB-231 cells after 1 hr by pull down assay; type: cell-based
# [9] = Growth inhibition of human MCF10A cells at 10 uM after 24 hrs by MTT assay relative to control; type: cell-based, MCF-10A; settings: read-out: GI
# [10] = system: MDA-MB-231; assay: Anti-migratory activity against human MDA-MB-231 cells assessed as reduction in cell migration at 5 uM after 24 hrs by scratch wound-healing assay relative to control; type: functional; set-up: scale not given: the % may be the effect or the level left
# [11] = target: Ras-related C3 botulinum toxin substrate 1 (Homo sapiens) (UniProt P63000); assay: Inhibition of Rac1 in human MDA-MB-435 cells assessed as reduction in phosphorylation at Thr423 residue at 2 uM after 24 hrs by Western blot analysis; type: cell-based
Structure (SMILES),GI50 [1] [µM],GI50 [2] [µM],further results
CCn1c2ccccc2c2cc(NC(=O)c3cccnc3N3CCN(C(C)=O)CC3)ccc21,> 50,> 50,
CCn1c2ccccc2c2cc(NC(=O)c3cccnc3N3CCN(c4ccccc4)CC3)ccc21,> 50,> 50,
CCn1c2ccccc2c2cc(NC(=O)c3cccnc3N3CCOCC3)ccc21,> 50,> 50,Activity [3]: Active
CCn1c2ccccc2c2cc(NC(=O)c3nccnc3C(=O)NCCOC)ccc21,> 50,> 50,
CCn1c2ccccc2c2cc(NC(=O)c3nccnc3C(=O)NCCCN3CCOCC3)ccc21,> 50,> 50,
CCn1c2ccccc2c2cc(NC(=O)c3nccnc3C(=O)NCCN3CCOCC3)ccc21,> 50,> 50,
CCn1c2ccccc2c2cc(Nc3ncccc3NC(=O)CCN3CCCCC3)ccc21,15,23,
CCn1c2ccccc2c2cc(Nc3ncccc3C(=O)Nc3cc(OC)c(OC)c(OC)c3)ccc21,> 50,> 50,
CCn1c2ccccc2c2cc(C(=O)Nc3cccnc3N3CCOCC3)ccc21,> 50,> 50,inhibition [4]: 55%; growth inhibition (GI) [5]: Non-Toxic; Activity [3]: Active; Activity [6]: Non-Toxic; inhibition [7]: 55%
CCn1c2ccccc2c2cc(NC(=O)c3ccccc3C(=O)NCCOC)ccc21,> 50,> 50,
CCn1c2ccccc2c2cc(Nc3ccnc(NCCCN4CCOCC4)n3)ccc21,14,15,"IC50 [8]: 1.1 µM; inhibition at 24 h, 10 µM [9]: 50%; Activity [10]: 17%; inhibition [11]: 60%"
CCn1c2ccccc2c2cc(C(=O)Nc3cccnc3NCCCN3CCOCC3)ccc21,32,39,

# Continued, in another order:
GI50 [1] [µM],GI50 [2] [µM],Structure (SMILES),further results
14,18,CCN(CC)CCNC(=O)c1cccnc1Nc1ccc2c(c1)c1ccccc1n2CC,
> 50,19,CCn1c2ccccc2c2cc(NC(=O)c3cccnc3NCCCN3CCOCC3)ccc21,
> 50,> 50,CCn1c2ccccc2c2cc(Nc3ncccc3C(=O)NCCN3CCN(C(=O)OC(C)(C)C)CC3)ccc21,
13,18,CCN(CC)CCCC(C)NC(=O)c1cccnc1Nc1ccc2c(c1)c1ccccc1n2CC (configuration not stated),
28,> 50,CCn1c2ccccc2c2cc(Nc3ncccc3C(=O)NCCCN3CCOCC3)ccc21,
> 50,> 50,CCn1c2ccccc2c2cc(NC(=O)c3ccccc3C(=O)NCCO)ccc21,
27,> 50,CCn1c2ccccc2c2cc(Nc3ncccc3C(=O)NCCCn3ccnc3)ccc21,
> 50,> 50,CCn1c2ccccc2c2cc(NC(=O)c3nccnc3C(=O)NCCCn3ccnc3)ccc21,
41,31,CCn1c2ccccc2c2cc(Nc3ncccc3NC(=O)c3cccnc3)ccc21,
